A word on the IC50: it is the concentration that gives 50% inhibition. A word on the inhibition: it is the drop in the measured response relative to a control, in per cent.

A value given as a limit tells only on which side of the number the result lay.

Data on 18 compounds can be found in ChEMBL document CHEMBL4732230, “Design, synthesis, and biological evaluation of 4-benzoylamino-1H-pyrazole-3-carboxamide derivatives as potent CDK2 inhibitors” (Eur J Med Chem, 2021).

One data set addresses CDK2/Cyclin A2 (Homo sapiens, UniProt P24941). Put plainly: Inhibition of CDK2/cyclin A2 (unknown origin) using FAM-labeled peptide and ATP as substrate preincubated for 10 mins followed by substrate addition by mobility shift assay. The class given is protein-complex assay.
The target in data set [1] is Cyclin-dependent kinase 1/cyclin B1 (Homo sapiens, UniProt P06493). It counts as protein-complex assay.
Sequence of Cyclin-dependent kinase 1/cyclin B1 (P06493 whole entry): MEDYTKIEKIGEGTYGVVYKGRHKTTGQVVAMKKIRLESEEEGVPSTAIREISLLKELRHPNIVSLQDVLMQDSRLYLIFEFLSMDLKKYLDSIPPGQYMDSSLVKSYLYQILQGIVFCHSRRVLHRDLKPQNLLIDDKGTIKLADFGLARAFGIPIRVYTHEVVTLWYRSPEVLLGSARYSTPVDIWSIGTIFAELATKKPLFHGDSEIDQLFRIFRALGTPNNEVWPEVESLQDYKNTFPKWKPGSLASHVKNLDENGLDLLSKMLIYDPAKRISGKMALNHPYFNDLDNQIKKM
Sequence of Cyclin-dependent kinase 1/cyclin B1 (P14635 whole entry, further chain): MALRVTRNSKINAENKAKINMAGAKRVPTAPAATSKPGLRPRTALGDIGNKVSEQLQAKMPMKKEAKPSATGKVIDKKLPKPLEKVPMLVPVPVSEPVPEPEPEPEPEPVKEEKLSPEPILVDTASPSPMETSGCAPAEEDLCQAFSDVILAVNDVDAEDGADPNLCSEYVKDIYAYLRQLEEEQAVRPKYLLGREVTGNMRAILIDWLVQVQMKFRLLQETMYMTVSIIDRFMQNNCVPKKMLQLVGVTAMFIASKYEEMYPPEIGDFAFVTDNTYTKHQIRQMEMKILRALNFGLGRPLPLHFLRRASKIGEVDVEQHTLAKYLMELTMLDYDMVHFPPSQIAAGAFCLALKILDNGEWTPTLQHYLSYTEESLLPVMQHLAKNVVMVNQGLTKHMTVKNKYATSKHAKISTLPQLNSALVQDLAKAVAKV
The subject of the next data set is A2058. Put plainly: Antiproliferative activity against human A2058 cells assessed as reduction in cell viability measured after 96 hrs by Celltiter-Glo luminescent assay. The class given is functional, cell-based. Conditions: A2058, 96 h. Put shortly:
(§1)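 Cells in DMEM (A2058, MRC5) or RPMI 1640 (MV4-11), each with 10% fetal bovine serum and 1% penicillin/streptomycin. Cells were plated in 96-well plates and exposed to serially concentrated compound for 96 h, with DMSO as control. Viability was read by CellTiter-Glo luminescence and IC50 derived.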

A further data set relates to MV4-11. Put plainly: Antiproliferative activity against human MV4-11 cells assessed as reduction in cell viability measured after 96 hrs by Celltiter-Glo luminescent assay. The class given is functional, cell-based. Conditions: MV4-11, 96 h. The essentials:
as §1
A general note: In ATP-based viability assays light output follows the ATP content of the culture.

The nature of data set [2]: Cytotoxicity against human LX2 cells assessed as inhibition of cell growth at 100 uM measured after 96 hrs by Celltiter-Glo luminescent assay. The class given is cell-based. The essentials:
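LX2 cells grown in DMEM with 10% fetal bovine serum and 1% penicillin/streptomycin, plated in 96-well plates. They were treated with compound at […] or DMSO control for 96 h. Viability was read by CellTiter-Glo luminescence and expressed as percent inhibition.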

In the next data set the test system is MRC5. Put plainly: Cytotoxicity against human MRC5 cells assessed as reduction in cell viability measured after 96 hrs by Celltiter-Glo luminescent assay. It counts as cell-based. As to conditions: MRC5, 96 h. Put shortly:
as §1

Consider `O=C(Nc1ccc(F)cc1)c1n[nH]cc1NC(=O)c1c(F)ccc(-c2cccc(O)c2)c1F`, for which the IC50 on CDK2/Cyclin A2 was 26 nM; in data set [1], 236 nM.
With `Nc1ccc(-c2ccc(F)c(C(=O)Nc3c[nH]nc3C(=O)Nc3ccc(F)cc3)c2F)cn1`, the results for the IC50 (with A2058; at CDK2/Cyclin A2; in data set [1]) were 8540 nM, 120 nM and 1260 nM, respectively.
`O=C(NC1CCNCC1)c1n[nH]cc1NC(=O)c1c(Cl)cccc1Cl` [AT-7519]: the IC50 in the data set with MV4-11 is 391 nM; in the data set on MRC5, 425 nM. Besides, the inhibition at 96 h, 100 µM in data set [2] came to 39.4%.
Consider `O=C(NCCCN1CCOCC1)c1cccc(-c2ccc(F)c(C(=O)Nc3c[nH]nc3C(=O)Nc3ccc(F)cc3)c2F)c1`, for which the IC50 in the data set on A2058 is 650 nM; on CDK2/Cyclin A2, 73 nM; in data set [1], 723 nM.
For the compound `O=C(Nc1ccc(F)cc1)c1n[nH]cc1NC(=O)c1c(F)ccc(-c2cccc(CO)c2)c1F`, the IC50 at CDK2/Cyclin A2 stood at 76 nM; in data set [1] it was 537 nM.
With `CN1CCN(CCNC(=O)c2cccc(-c3ccc(F)c(C(=O)Nc4c[nH]nc4C(=O)Nc4ccc(F)cc4)c3F)c2)CC1`, the IC50 on CDK2/Cyclin A2 is 67 nM; in data set [1] it was 350 nM.
For the compound `O=C(Nc1ccc(F)cc1)c1n[nH]cc1NC(=O)c1c(F)cccc1F`, the IC50 with A2058 is 1010 nM; in data set [1], 14 nM.
For `COC(=O)c1cccc(-c2ccc(F)c(C(=O)Nc3c[nH]nc3C(=O)Nc3ccc(F)cc3)c2F)c1`, the IC50 came out at 210 nM on CDK2/Cyclin A2 and 496 nM in data set [1].
Take `Cc1ccc(C(=O)NCCCN2CCOCC2)cc1-c1ccc(F)c(C(=O)Nc2c[nH]nc2C(=O)Nc2ccc(F)cc2)c1F`: the IC50 with A2058 came out at 6510 nM; at CDK2/Cyclin A2 it was 485 nM; in data set [1], 3690 nM.
As to `CN1CCC(CNC(=O)c2cccc(-c3ccc(F)c(C(=O)Nc4c[nH]nc4C(=O)Nc4ccc(F)cc4)c3F)c2)CC1`, the half-maximal inhibitory concentration (IC50) in the data set with A2058 is 3340 nM; on CDK2/Cyclin A2, 82 nM; in data set [1] it was 743 nM.
Take `NC(=O)c1cccc(-c2ccc(F)c(C(=O)Nc3c[nH]nc3C(=O)Nc3ccc(F)cc3)c2F)c1`: the IC50 was determined as 1990 nM in the data set on A2058, 8 nM on CDK2/Cyclin A2 and 69 nM in data set [1].
In the case of `Cc1ccc(-c2ccc(F)c(C(=O)Nc3c[nH]nc3C(=O)Nc3ccc(F)cc3)c2F)cn1`, the IC50 was determined as 164 nM at CDK2/Cyclin A2 and 1850 nM in data set [1].
For `O=C(Nc1ccc(F)cc1)c1n[nH]cc1NC(=O)c1c(F)ccc(-c2ccc(F)nc2)c1F`, the IC50 in the data set on A2058 amounted to 6310 nM; at CDK2/Cyclin A2, 51 nM; in data set [1], 278 nM.
The matching figures for `NS(=O)(=O)c1ccc(Nc2nc(-c3cccc(-c4ccccc4)c3)c3nc[nH]c3n2)cc1`: more than 100000 nM, 543 nM and more than 200000 nM.
Regarding `COc1ccc(-c2ccc(F)c(C(=O)Nc3c[nH]nc3C(=O)Nc3ccc(F)cc3)c2F)cn1`, the IC50 on CDK2/Cyclin A2 amounted to 144 nM; in data set [1] it was 712 nM.
`O=C(NCCCN1CCOCC1)c1ccc(F)c(-c2ccc(F)c(C(=O)Nc3c[nH]nc3C(=O)Nc3ccc(F)cc3)c2F)c1`: the IC50 with A2058 came to 943 nM; at CDK2/Cyclin A2, 169 nM; in data set [1], 1300 nM.
As for `O=C(Nc1ccc(F)cc1)c1n[nH]cc1NC(=O)c1c(F)ccc(-c2cccnc2)c1F`, the IC50 with A2058 was 2940 nM; at CDK2/Cyclin A2, 40 nM; in data set [1], 306 nM.
The matching figures for `O=C(Nc1ccc(F)cc1)c1n[nH]cc1NC(=O)c1c(F)ccc(-c2ccccc2)c1F`: 2370 nM, 86 nM and 432 nM.
